The source of these data is ChEMBL document CHEMBL1123083, “Synthesis and antiherpetic activity of (S)-, (R)-, and (+/-)-9-[(2,3-dihydroxy-1-propoxy)methyl]guanine, linear isomers of 2'-nor-2'-deoxyguanosine” (J Med Chem, 1985).

Data set [1] deals with Human alphaherpesvirus 2. In words: In vitro anti viral activity tested against HSV-2(Curtis) virus on Rabbit kidney cell cultures. It is filed as functional. Conditions: Human alphaherpesvirus 2, kidney; read-out: ED50 (the source's name). In a few lines: (§1)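 Confluent primary rabbit kidney monolayers were preincubated with serial drug dilutions in EMEM with 2% fetal calf serum and neomycin. They were then challenged with about 10 TCID50 of HSV-1 Schooler or HSV-2 Curtis and incubated at 37 °C. Cytopathology was scored on day 5. ED50 is the concentration preventing cytopathology in half of the infected cultures.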

The test system of data set [2] is Human alphaherpesvirus 1. In words: In vitro anti viral activity tested against HSV-1(Schooler) virus on Rabbit kidney cell cultures. It is filed as functional. Conditions: Human alphaherpesvirus 1, kidney; read-out: ED50 (the source's name). The essentials:
as §1

Data set [3] has as its system Human alphaherpesvirus 1. The data set is described as follows: Efficacy was evaluated against Systemic HSV-1 infection in mice at a daily dose of 0.8 mg/kg administered subcutaneously. It counts as ADME, organism-based. On the set-up: dose 0.8 mg/kg, route subcutaneous. To be noted: mouse, in vivo, sc. In a few lines:
(§2)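 ICR/Ha mice (10–20 g, mixed sex) were infected intraperitoneally with 50–100 LD50 of HSV-1 Schooler. Subcutaneous dosing of 0.1 mL twice daily for 4 days started immediately after infection. Groups were of about 10 mice. Survival was recorded daily for 15 days and reported as survivors/total and mean survival time (95% CI). Transformed survival times were compared with placebo-treated infected mice (p < 0.05).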

Data set [4] deals with Human alphaherpesvirus 1. In words: Efficacy was evaluated against Systemic HSV-1 infection in mice at a daily dose of 12.5 mg/kg administered subcutaneously. It is filed as ADME, organism-based. On the set-up: dose 12.5 mg/kg, route subcutaneous. Conditions: mouse, in vivo, sc. In a few lines: as §2
In data set [5] the test system is Human alphaherpesvirus 1. The data set is described as follows: Efficacy was evaluated against Systemic HSV-1 infection in mice at a daily dose of 3.1 mg/kg administered subcutaneously. It counts as ADME, organism-based. On the set-up: dose 3.1 mg/kg, route subcutaneous. To be noted: mouse, in vivo, sc. In a few lines: as §2
Data set [6] has as its system Human alphaherpesvirus 1. The data set is described as follows: Efficacy was evaluated against Systemic HSV-1 infection in mice at a daily dose of 0.8 mg/kg administered subcutaneously; Tested mice 10. It is filed as organism-based. Conditions: mouse, in vivo, sc. Also noted: dose 0.8 mg/kg, route subcutaneous. The essentials: as §2
Data set [7] deals with Human alphaherpesvirus 1. The data set is described as follows: Efficacy was evaluated against Systemic HSV-1 infection in mice at a daily dose of 12.5 mg/kg administered subcutaneously; Tested mice 10. It is filed as organism-based. Also noted: dose 12.5 mg/kg, route subcutaneous. To be noted: mouse, in vivo, sc. The essentials:
as §2

For data set [8], the system named is Human alphaherpesvirus 1. The data set is described as follows: Efficacy was evaluated against Systemic HSV-1 infection in mice at a daily dose of 3.1 mg/kg administered subcutaneously; Tested mice 10. Conditions: mouse, in vivo, sc. On the set-up: dose 3.1 mg/kg, route subcutaneous. It is filed as ADME, organism-based. In a few lines:
as §2

Data set [9] has as its system Human alphaherpesvirus 1. The data set is described as follows: Evaluated for DNA polymerase inhibition activity against herpes simplex virus-1 (HSV-1). It is filed as functional. In a few lines: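 Step II mixture supplied the phosphorylated test material. Step I: compound with HSV-1 thymidine kinase, 4 h, 37 °C. Step II: then HSV-1-infected HeLa crude extract plus GMP kinase, overnight, 30 °C. A 20 μL sample went to a 1 h, 37 °C DNA polymerase assay at pH 8 with activated salmon sperm DNA, 0.05 mM each dNTP ([³H]dTTP) and infected HeLa extract. (NH₄)₂SO₄ 0.1 M was present for the viral enzyme and omitted for the cellular polymerases. Read-out: TCA-precipitable radioactivity.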

Data set [10] has as its system Human alphaherpesvirus 2. In words: In vitro anti viral activity tested against HSV-2(Curtis) virus on Rabbit kidney cell cultures; 25-50. It is filed as functional. Conditions: Human alphaherpesvirus 2, kidney; read-out: ED50 (the source's name). The essentials:
as §1

Data set [11] concerns DNA polymerase (Homo sapiens). In words: Evaluated for DNA polymerase inhibition activity against HeLa cells.
A further data set deals with Human betaherpesvirus 5. In words: In vitro anti viral activity tested against HCMV(AD169) virus on MRC-5 cell monolayers; NA=Not active at 25 ug/mL. It is filed as functional, organism-based. Conditions: MRC5. The essentials:
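MRC-5 monolayers were infected with HCMV AD169 for 1 h at 37 °C. Compound diluted in maintenance medium was then added and incubation continued for 7 days at 37 °C. Monolayers were stained and plaques counted. ED50 is the concentration reducing plaque number by 50%.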

Each structure is given as a SMILES string. ≈ marks a conversion by molar mass, not a printed value. Calls of active or inactive are those of the source. No cut-off for these calls is given here.

Take `Nc1nc(O)c2ncn(COCC(O)CO)c2n1` (stereo not drawn): the EC50 in the data set on Human alphaherpesvirus 2 [1] turned out to be 6 µg/mL (≈ 23.5 µM); in the data set on Human alphaherpesvirus 1 [2], 3 µg/mL (≈ 11.8 µM).

Broadly, the Inhibition is the percentage by which the read-out fell short of the control. Low values mean little suppression, high ones strong suppression. For the compound `Nc1nc(O)c2ncn(COCC(O)CO)c2n1` (single isomer, unassigned; form 1) [listing 1 of 2 here], the results for the Average survival in the data set on Human alphaherpesvirus 1 [3], in the data set on Human alphaherpesvirus 1 [4] and with Human alphaherpesvirus 1 [5] were 6.3 days, 7.5 days and 6.5 days, respectively. In addition, the values for the Survivors in the data set with Human alphaherpesvirus 1 [6], with Human alphaherpesvirus 1 [7] and in the data set on Human alphaherpesvirus 1 [8] were 0, 1 and 1, respectively. The Inhibition is on record as 7% with Human alphaherpesvirus 1 [9] and 0% in data set [11]. The EC50 in the data set on Human alphaherpesvirus 2 [10] and in the data set with Human alphaherpesvirus 1 [2] was 25 µg/mL (≈ 97.9 µM) each time.

Regarding `Nc1nc(O)c2ncn(COCC(O)CO)c2n1` (single isomer, unassigned; form 1) [listing 2 of 2 here], the ED50 entry in the data set with Human betaherpesvirus 5 was “inactive”.
